Experimental findings from ChEMBL document CHEMBL3600374, “Dual inhibitors of the dengue and West Nile virus NS2B-NS3 proteases: Synthesis, biological evaluation and docking studies of novel peptide-hybrids” (Bioorg Med Chem, 2015) are described below.

Each structure is given as a SMILES string. Active and inactive are the calls of the source. The calls are words filed in the database; no cut-off is given here.

The test system of assay [1] is dengue virus type 2. As to the kind of experiment: Binding affinity to DENV serotype 2 NS2B-NS3 protease expressed in Escherichia coli BL21 lambda (DE3) cells at 0.5 to 48 uM by fluorescence quenching assay in presence of DENV protease inhibitor aprotinin. A digest of the protocol: (§1)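 DENV protease held at 1 μM, aprotinin at 10 μM, inhibitor at 0, 0.5, 1, 2, 5, 10, 20, 30, 40, 48 μM. Read-out is the intrinsic Trp50 fluorescence of the protease, measured with and without aprotinin. Readings with aprotinin corrected for aprotinin's own fluorescence.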

The subject of assay [2] is dengue virus type 2. Kind of assay: Competitive inhibition of DENV serotype 2 NS2B-NS3 protease expressed in Escherichia coli BL21 lambda (DE3) cells using Abz-Nle-Lys-Arg-Arg-Ser-3-(NO2)Tyr as substrate at 0.25 to 3 uM preincubated for 15 mins followed by substrate addition measured for 15 mins by Cornish-Bowden plot analysis. A digest of the protocol:
(§2)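 DENV serotype 2 protease, FRET read-out. Substrate at 50, 100, 150, 200 μM; inhibitor at 0, 0.25, 0.5, 1, 1.5, 2, 2.5, 3 μM; triplicates, two outliers of 96 values excluded. Ki taken from the Cheng-Prusoff plot (IC50 vs substrate, Y-intercept), the Dixon plot (mean of line intersections), or the Cornish-Bowden plot.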

Assay [3] addresses Genome polyprotein (West Nile virus) (UniProt P06935). Kind of assay: Inhibition of WNV NS2B-NS3 protease expressed in Escherichia coli BL21 lambda (DE3) cells using Abz-Gly-Leu-Lys-Arg-Gly-Gly-3-(NO2)Tyr as substrate at 50 uM preincubated for 15 mins followed by substrate addition measured for 15 mins by FRET assay relative to control.
Assay [4] concerns dengue virus type 2. Kind of assay: Binding affinity to DENV serotype 2 NS2B-NS3 protease expressed in Escherichia coli BL21 lambda (DE3) cells by fluorescence quenching assay in absence of DENV protease inhibitor aprotinin. A digest of the protocol: as §1
The target of assay [5] is Prothrombin (Homo sapiens) (UniProt P00734). Kind of assay: Inhibition of thrombin (unknown origin) using Boc-Val-Pro-Arg-AMC as substrate at 25 uM preincubated for 15 mins followed by substrate addition measured for 10 mins by FRET assay relative to control.
Assay [6] in a line: Inhibition of DENV serotype 2 NS2B-NS3 protease expressed in Escherichia coli BL21 lambda (DE3) cells using Abz-Nle-Lys-Arg-Arg-Ser-3-(NO2)Tyr as substrate preincubated for 15 mins followed by substrate addition measured for 15 mins by FRET assay. More on the design: species or system dengue virus type 2. A digest of the protocol:
(§3)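 IC50 by FRET assay at substrate 50 μM; DENV protease at 100 nM, WNV protease at 150 nM. Measured in triplicate.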

Assay [7] addresses T1, Genome polyprotein (West Nile virus, UniProt P06935). As to the kind of experiment: Inhibition of WNV NS2B-NS3 protease expressed in Escherichia coli BL21 lambda (DE3) cells using Abz-Gly-Leu-Lys-Arg-Gly-Gly-3-(NO2)Tyr as substrate preincubated for 15 mins followed by substrate addition measured for 15 mins by FRET assay. A digest of the protocol:
as §3

Assay [8] concerns dengue virus type 2. Kind of assay: Inhibition of DENV serotype 2 NS2B-NS3 protease expressed in Escherichia coli BL21 lambda (DE3) cells using Abz-Nle-Lys-Arg-Arg-Ser-3-(NO2)Tyr as substrate at 50 uM preincubated for 15 mins followed by substrate addition measured for 15 mins by FRET assay relative to control.
Assay [9] is described as follows: Inhibition of DENV serotype 2 NS2B-NS3 protease expressed in Escherichia coli BL21 lambda (DE3) cells using Abz-Nle-Lys-Arg-Arg-Ser-3-(NO2)Tyr as substrate preincubated for 15 mins followed by substrate addition measured for 15 mins by Dixon plot analysis. More on the design: species or system dengue virus type 2. A digest of the protocol:
as §2

Assay [10] can be described thus: Competitive inhibition of DENV serotype 2 NS2B-NS3 protease expressed in Escherichia coli BL21 lambda (DE3) cells using Abz-Nle-Lys-Arg-Arg-Ser-3-(NO2)Tyr as substrate preincubated for 15 mins followed by substrate addition measured for 15 mins by Cheng-Prusoff plot analysis. Set-up: species or system dengue virus type 2. A digest of the protocol: as §2
In assay [11] the target is Genome polyprotein (West Nile virus) (UniProt P06935). Kind of assay: Competitive inhibition of WNV NS2B-NS3 protease expressed in Escherichia coli BL21 lambda (DE3) cells using Abz-Gly-Leu-Lys-Arg-Gly-Gly-3-(NO2)Tyr as substrate at 0.5 to 6 uM preincubated for 15 mins followed by substrate addition measured for 15 mins by Cheng-Prusoff plot analysis. A digest of the protocol: (§4)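 WNV protease, FRET read-out. Substrate at 50, 100, 150, 200 μM; inhibitor at 0, 0.5, 1, 2, 3, 4, 5, 6 μM; triplicates repeated three times, 12 outliers of 288 values excluded. Ki taken from the Cheng-Prusoff plot (Y-intercept of IC50 vs substrate) or the Dixon plot (mean of line intersections).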

The target in assay [12] is T1, Genome polyprotein. Kind of assay: Competitive inhibition of WNV NS2B-NS3 protease expressed in Escherichia coli BL21 lambda (DE3) cells using Abz-Gly-Leu-Lys-Arg-Gly-Gly-3-(NO2)Tyr as substrate preincubated for 15 mins followed by substrate addition measured for 15 mins by Cheng-Prusoff plot analysis. A digest of the protocol: as §4
Assay [13] deals with T1, Genome polyprotein. Kind of assay: Inhibition of WNV NS2B-NS3 protease expressed in Escherichia coli BL21 lambda (DE3) cells using Abz-Gly-Leu-Lys-Arg-Gly-Gly-3-(NO2)Tyr as substrate preincubated for 15 mins followed by substrate addition measured for 15 mins by Dixon plot analysis. A digest of the protocol:
as §4

Sequence of Genome polyprotein (West Nile virus) (P06935 whole entry): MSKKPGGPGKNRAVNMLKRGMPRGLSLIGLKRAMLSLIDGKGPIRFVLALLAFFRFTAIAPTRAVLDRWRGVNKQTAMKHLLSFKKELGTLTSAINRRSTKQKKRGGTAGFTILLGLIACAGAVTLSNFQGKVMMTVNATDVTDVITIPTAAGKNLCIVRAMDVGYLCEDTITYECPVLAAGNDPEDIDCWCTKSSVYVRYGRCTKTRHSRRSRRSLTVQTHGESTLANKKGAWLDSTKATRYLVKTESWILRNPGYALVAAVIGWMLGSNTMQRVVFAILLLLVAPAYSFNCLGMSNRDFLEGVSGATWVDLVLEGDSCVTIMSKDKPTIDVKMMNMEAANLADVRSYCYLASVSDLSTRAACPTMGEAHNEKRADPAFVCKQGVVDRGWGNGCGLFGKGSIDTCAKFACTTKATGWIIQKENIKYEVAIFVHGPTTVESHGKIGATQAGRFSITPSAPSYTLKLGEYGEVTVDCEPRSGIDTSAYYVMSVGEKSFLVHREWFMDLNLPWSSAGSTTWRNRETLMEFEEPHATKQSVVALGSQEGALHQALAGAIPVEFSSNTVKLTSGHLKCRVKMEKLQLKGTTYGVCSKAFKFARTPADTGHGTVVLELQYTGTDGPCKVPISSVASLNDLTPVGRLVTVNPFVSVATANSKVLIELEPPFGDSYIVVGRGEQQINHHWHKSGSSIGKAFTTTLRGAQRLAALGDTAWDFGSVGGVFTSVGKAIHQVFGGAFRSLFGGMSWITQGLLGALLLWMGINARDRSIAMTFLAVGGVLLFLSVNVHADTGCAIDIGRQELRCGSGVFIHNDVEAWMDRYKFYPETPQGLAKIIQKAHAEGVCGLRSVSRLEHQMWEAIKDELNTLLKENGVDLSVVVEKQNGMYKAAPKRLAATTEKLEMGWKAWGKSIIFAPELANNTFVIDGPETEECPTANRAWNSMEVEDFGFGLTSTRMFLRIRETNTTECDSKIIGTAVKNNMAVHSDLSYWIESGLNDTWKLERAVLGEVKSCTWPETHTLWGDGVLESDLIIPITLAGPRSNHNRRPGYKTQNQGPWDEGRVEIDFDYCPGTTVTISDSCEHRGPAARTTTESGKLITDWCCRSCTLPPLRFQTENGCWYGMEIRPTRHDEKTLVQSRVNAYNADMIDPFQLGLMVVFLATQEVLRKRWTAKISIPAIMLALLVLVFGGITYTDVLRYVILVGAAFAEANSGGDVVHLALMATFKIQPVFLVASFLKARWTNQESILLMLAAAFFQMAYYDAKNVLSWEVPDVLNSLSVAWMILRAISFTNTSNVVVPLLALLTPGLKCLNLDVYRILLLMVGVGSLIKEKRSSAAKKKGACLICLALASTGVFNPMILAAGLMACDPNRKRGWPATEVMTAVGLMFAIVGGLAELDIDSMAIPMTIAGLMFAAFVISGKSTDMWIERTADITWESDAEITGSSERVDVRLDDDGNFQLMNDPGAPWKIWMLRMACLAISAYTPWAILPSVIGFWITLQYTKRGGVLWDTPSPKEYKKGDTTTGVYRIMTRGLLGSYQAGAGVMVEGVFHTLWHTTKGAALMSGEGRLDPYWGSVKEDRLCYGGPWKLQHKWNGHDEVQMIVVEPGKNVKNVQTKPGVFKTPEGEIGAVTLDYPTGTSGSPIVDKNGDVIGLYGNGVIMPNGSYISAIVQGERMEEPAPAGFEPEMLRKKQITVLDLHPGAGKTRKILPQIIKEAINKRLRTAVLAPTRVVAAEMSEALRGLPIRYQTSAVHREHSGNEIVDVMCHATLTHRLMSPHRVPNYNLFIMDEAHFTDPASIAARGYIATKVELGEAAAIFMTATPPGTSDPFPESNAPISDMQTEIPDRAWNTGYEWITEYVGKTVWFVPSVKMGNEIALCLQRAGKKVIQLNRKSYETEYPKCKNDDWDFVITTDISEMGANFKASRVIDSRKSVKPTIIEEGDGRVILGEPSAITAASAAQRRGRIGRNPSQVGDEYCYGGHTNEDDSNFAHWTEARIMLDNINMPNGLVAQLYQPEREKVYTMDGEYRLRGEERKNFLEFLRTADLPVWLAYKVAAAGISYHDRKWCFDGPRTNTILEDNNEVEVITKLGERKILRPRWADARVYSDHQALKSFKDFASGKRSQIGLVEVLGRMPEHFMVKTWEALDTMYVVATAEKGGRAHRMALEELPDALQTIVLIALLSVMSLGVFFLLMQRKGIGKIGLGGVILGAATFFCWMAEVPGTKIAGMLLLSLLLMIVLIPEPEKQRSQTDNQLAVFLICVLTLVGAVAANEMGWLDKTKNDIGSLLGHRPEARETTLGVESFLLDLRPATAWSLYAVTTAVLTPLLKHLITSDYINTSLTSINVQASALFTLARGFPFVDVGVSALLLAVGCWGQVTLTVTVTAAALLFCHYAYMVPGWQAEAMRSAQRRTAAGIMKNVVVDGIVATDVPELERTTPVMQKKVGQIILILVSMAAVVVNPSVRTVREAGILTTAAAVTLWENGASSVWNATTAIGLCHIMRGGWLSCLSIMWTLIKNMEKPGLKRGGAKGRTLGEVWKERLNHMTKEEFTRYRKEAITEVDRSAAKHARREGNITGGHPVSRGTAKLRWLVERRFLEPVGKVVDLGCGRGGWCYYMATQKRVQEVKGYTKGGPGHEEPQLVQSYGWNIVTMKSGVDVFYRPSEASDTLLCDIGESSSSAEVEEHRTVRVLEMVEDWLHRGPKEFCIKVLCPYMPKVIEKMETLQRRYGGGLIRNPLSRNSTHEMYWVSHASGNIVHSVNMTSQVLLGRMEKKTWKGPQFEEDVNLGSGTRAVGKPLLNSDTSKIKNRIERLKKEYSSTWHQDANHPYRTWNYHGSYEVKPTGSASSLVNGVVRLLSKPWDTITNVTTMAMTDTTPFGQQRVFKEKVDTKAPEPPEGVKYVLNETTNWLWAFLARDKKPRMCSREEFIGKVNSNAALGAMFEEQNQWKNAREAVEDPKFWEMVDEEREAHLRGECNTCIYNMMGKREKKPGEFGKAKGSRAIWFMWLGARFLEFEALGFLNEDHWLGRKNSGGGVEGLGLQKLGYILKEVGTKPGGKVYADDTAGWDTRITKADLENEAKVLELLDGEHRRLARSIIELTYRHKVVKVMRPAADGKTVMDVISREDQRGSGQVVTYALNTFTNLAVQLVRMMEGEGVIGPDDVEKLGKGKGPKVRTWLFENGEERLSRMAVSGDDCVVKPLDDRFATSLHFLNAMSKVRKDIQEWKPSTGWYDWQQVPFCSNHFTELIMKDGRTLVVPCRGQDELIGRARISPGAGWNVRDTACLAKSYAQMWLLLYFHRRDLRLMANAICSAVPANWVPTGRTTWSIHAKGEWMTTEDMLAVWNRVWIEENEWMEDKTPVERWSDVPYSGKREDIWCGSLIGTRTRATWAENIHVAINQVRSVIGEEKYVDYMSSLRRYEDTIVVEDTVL
T1 sequence (P06935 1371-1501 limits assumed): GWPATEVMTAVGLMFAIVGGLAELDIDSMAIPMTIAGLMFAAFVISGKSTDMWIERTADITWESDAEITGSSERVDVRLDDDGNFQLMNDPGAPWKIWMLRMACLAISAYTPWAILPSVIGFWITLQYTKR
T1 sequence (P06935 1502-2120 limits assumed): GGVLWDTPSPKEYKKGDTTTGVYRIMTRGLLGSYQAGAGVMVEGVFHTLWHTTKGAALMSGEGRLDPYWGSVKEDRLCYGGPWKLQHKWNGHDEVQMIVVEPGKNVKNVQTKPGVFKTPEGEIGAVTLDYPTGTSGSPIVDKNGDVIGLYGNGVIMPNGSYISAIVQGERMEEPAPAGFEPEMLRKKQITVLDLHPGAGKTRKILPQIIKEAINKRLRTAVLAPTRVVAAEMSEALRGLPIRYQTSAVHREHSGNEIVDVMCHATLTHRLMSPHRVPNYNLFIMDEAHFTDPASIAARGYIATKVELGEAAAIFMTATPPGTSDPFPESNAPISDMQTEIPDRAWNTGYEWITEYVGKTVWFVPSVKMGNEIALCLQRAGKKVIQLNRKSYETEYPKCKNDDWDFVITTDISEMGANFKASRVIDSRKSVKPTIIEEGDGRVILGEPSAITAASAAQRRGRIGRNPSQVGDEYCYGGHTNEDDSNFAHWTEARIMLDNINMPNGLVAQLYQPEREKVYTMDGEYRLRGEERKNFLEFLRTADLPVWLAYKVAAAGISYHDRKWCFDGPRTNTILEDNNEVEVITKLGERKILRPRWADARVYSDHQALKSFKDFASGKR

By inhibition is commonly meant the relative decrease from the control value, in per cent. The term IC50 denotes the point on the concentration scale where inhibition reaches its midpoint. Higher therefore signals lower potency. Broadly, the Ki is a measure of affinity in units of concentration, obtained from inhibition or displacement. Low values mean a stronger hold on the target, high ones a looser hold on the target. Turning to `C#CCCN1C(=O)S/C(=C\c2ccc(C(=O)N[C@@H](CCCNC(=N)N)C(=O)N[C@@H](CCCCN)C(=O)N[C@H](C(N)=O)c3ccccc3)cc2)C1=O`, in assay [1], the outcome was inactive. In addition, the inhibition result in assay [2] is “Active”. In addition, the figures for the inhibition in assay [3], in assay [5] and in [8] were 97.8%, 13% and 99.9%, respectively. Further, in assay [4], the Activity result was “Dose-dependent effect”. Also, the concentration for half-maximal inhibition (IC50) worked out at 460 nM in [6] and 2120 nM in [7]. In addition, the inhibition constant Ki in assay [9] is 100 nM; in assay [10], 400 nM.
`N=C(N)NCCC[C@H](NC(=O)c1ccc(/C=C2\SC(=O)N(CC3CCCCC3)C2=O)cc1)C(=O)N[C@@H](CCCCN)C(=O)N[C@H](C(N)=O)c1ccccc1`: in assay [11], the inhibition result is “Active”. The results for the inhibition constant (Ki) in [12] and in [13] were 1300 nM and 820 nM, respectively. Also, the inhibition turned out to be 99.6% in assay [3], 6.9% in assay [5] and 99.3% in assay [8]. In addition, the results for the 50% inhibitory concentration (IC50) in assay [6] and in assay [7] were 1050 nM and 750 nM, respectively.
